Bounds are passed on as bounds.

Series [1] has as its target T1, Metabotropic glutamate receptor 4 (Homo sapiens, UniProt Q14833). Nature of the series: Positive allosteric modulation of human mGlu4 receptor expressed in CHO cells assessed as potentiation of glutamate-induced calcium mobilization. The format is functional, cell-based. The essentials: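 Human mGlu4 co-expressed with the chimeric G protein Gqi5 in CHO cells. Compounds were tested in the presence of an EC20 glutamate concentration as 1:3 serial dilutions starting at 30 μM. Values are the mean of triplicates run on one day. For % PHCCC, each compound's maximal response was divided by the response to the control PAM PHCCC measured that same day.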
Background: A change in cytosolic calcium serves as a functional read-out for many receptors and channels.

The target of series [2] is T1, Metabotropic glutamate receptor 4. Nature of the series: Positive allosteric modulation of human mGlu4 receptor expressed in CHO cells assessed as potentiation of glutamate-induced calcium mobilization relative to PHCCC. It counts as functional, cell-based. The essentials: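 Human mGlu4/Gqi5 CHO cells with an EC20 concentration of glutamate; compounds tested in 1:3 serial dilutions from 30 μM, in triplicate on one day. The maximal response elicited by each compound was divided by the response to the control PAM PHCCC measured on the same day.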

The nature of series [3]: Metabolic stability in rat liver microsomes assessed as compound remaining after 60 mins. The format is ADME, Microsome. As to conditions: read-out: Stability; call rule not given here.
A short description of series [4]: Fraction unbound in rat plasma. It counts as ADME, cell-free.
The species named for the next series is Homo sapiens. Nature of the series: Fraction unbound in human plasma.
The target of series [5] is T1, Metabotropic glutamate receptor 4. The experiment in a line: Positive allosteric modulation of human mGlu4 receptor expressed in CHO cells assessed as potentiation of glutamate-induced calcium mobilization at > 30 uM. It counts as functional, cell-based.
Series [6] can be described thus: Metabolic stability in human liver microsomes assessed as compound remaining after 60 mins. It counts as ADME, Microsome. As to conditions: read-out: Stability. In general terms: Microsomes from liver hold many membrane-bound enzymes, among them those of drug oxidation.

T1 sequence (Q14833 whole entry): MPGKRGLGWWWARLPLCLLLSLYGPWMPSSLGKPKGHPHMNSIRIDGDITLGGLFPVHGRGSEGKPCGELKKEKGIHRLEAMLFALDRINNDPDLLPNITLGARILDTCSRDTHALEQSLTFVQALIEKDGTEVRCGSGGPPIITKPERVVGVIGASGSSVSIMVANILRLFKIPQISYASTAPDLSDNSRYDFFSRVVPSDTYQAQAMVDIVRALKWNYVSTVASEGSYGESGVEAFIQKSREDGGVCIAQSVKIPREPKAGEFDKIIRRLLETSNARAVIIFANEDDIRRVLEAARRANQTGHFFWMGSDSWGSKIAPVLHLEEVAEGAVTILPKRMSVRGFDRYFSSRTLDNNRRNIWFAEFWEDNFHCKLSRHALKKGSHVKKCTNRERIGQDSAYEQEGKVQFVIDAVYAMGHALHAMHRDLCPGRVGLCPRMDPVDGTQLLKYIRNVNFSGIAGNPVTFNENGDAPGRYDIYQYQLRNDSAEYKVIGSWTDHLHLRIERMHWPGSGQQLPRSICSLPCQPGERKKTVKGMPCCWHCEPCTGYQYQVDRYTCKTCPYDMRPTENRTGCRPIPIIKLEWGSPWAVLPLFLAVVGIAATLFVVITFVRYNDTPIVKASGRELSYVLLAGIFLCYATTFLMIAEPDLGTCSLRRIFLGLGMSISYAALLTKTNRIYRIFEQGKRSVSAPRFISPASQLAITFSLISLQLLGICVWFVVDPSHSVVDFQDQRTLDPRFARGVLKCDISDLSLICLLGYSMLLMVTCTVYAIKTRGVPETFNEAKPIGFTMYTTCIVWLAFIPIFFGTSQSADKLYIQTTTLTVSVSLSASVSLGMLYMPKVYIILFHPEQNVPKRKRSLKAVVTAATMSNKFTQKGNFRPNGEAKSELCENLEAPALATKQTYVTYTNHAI

A word on the EC50: it is the midpoint of the concentration-response curve. One may read the Emax as the maximal effect, on the per cent scale that the assay sets. One may read the fraction unbound as the share of the substance not bound to proteins or other matrix. High values mean much free substance, low ones little free substance. As for `Cc1cc(C)c(NS(=O)(=O)c2ccc(NC(=O)c3ccccn3)cc2)c(C)c1`, in series [1], the EC50 was 159 nM. The Emax in series [2] was found to be 60.5%. Moreover, in series [3], the remaining at 1 h stood at 25.8%. In addition, the fraction unbound amounted to 0.003 in series [4] and 0.001 in the series listed under Homo sapiens.
Regarding `O=C(Nc1ccc(S(=O)(=O)NCC2CC2)cc1)c1ccccn1`, the concentration for a half-maximal effect (EC50) in series [1] was over 5000 nM. The Emax in series [2] is 70.2%.
Take `O=C(Nc1ccc(S(=O)(=O)NC2CCC2)cc1)c1ccccn1`: the EC50 in series [1] was over 5000 nM. In addition, in series [2], the Emax came out at 64.4%.
For the compound `O=C(Nc1ccc(S(=O)(=O)N2CCCC2)cc1)c1ccccn1`, the Emax in series [2] came to 15.4%. Further, the EC50 entry in series [5] is given as “Not Active”.
For `COCCNS(=O)(=O)c1ccc(NC(=O)c2ccccn2)cc1`, the EC50 in series [1] was over 10000 nM. In addition, the Emax in series [2] was 22.1%.
Consider `O=C(Nc1ccc(CS(=O)(=O)c2ccccc2Cl)cc1)c1ccccn1`, for which the EC50 in series [1] was found to be 2170 nM. Further, the Emax in series [2] is 46.5%.
For `O=C(Nc1ccc(S(=O)(=O)Nc2ccccc2Cl)cc1)c1ccccn1`, the EC50 in series [1] worked out at 27 nM. In addition, the Emax in series [2] was 88.2%. For the same compound, the remaining at 1 h in series [6] and in series [3] was 0.02% throughout. In addition, the results for the fraction unbound (in series [4]; in the series filed under Homo sapiens) were 0.003 and 0.001, respectively.
On to `O=C(Nc1ccc(S(=O)(=O)Nc2ccc(Cl)c(C(F)(F)F)c2)cc1)c1ccccn1`, for which the Emax in series [2] was 19.5%. In addition, the EC50 result in series [5] is “Not Active”.
With `O=C(Nc1ccc(S(=O)(=O)Nc2ccccc2Cl)cc1)c1cccc(F)n1`, the EC50 in series [1] was found to be 122 nM. Further, the maximal response (Emax) in series [2] was found to be 90%.
`Cc1cc(C)c(NS(=O)(=O)c2ccc(NC(=O)c3ccco3)cc2)c(C)c1`: in series [1], the EC50 turned out to be 5960 nM. For the same compound, the Emax in series [2] amounted to 52%. Moreover, in series [3], the remaining at 1 h is 93.3%. Further, the fraction unbound stood at 0.082 in series [4] and 0.022 in the series listed under Homo sapiens.
As for `CN(c1ccccc1Cl)S(=O)(=O)c1ccc(NC(=O)c2nccs2)cc1`, the EC50 in series [1] came out at 686 nM. The Emax in series [2] amounted to 25.4%. The remaining at 1 h in series [6] came out at 0.1%; in series [3] it was 0.08%. Besides, the figures for the fraction unbound (in series [4]; in the series listed under Homo sapiens) were 0.37 and 0.005, respectively.
On to `O=C(Nc1ccc(S(=O)(=O)Nc2ccccc2)cc1)c1ccccn1`, for which the EC50 in series [1] amounted to 177 nM. For the same compound, the Emax in series [2] came out at 69.2%.
`O=C(Nc1ccc(S(=O)(=O)Nc2ccccc2Cl)cc1)c1ccncn1`: in series [1], the EC50 stood at 478 nM. Besides, in series [2], the Emax was 103%.
The matching figures for `O=C(Nc1ccc(S(=O)(=O)Nc2ccccc2F)cc1)c1ccccn1`: 206 nM and 91.7%.
As to `CN(c1ccccc1Cl)S(=O)(=O)c1ccc(NC(=O)c2ccncn2)cc1`, the EC50 in series [1] came out at 990 nM. For the same compound, the Emax in series [2] is 31.1%. The remaining at 1 h turned out to be 2.5% in series [6] and 3.3% in series [3]. In addition, the results for the fraction unbound (in series [4]; in the series listed under Homo sapiens) were 0.027 and 0.017, respectively.
Take `COc1ccccc1NS(=O)(=O)c1ccc(NC(=O)c2ccccn2)cc1OC`: the concentration giving a half-maximal response (EC50) in series [1] was determined as 132 nM. The Emax in series [2] is 112%. The remaining at 1 h in series [6] was 1.3%; in series [3], 0.05%. The figures for the fraction unbound (in series [4]; in the series listed under Homo sapiens) were 0.127 and 0.003, respectively.
For `COc1cccc(C(=O)Nc2ccc(S(=O)(=O)Nc3ccccc3Cl)cc2)n1`, in series [2], the Emax came to 8.6%. Further, the EC50 entry in series [5] is recorded as “Not Active”.
For `O=C(Nc1ccc(S(=O)(=O)Cc2ccccc2Cl)cc1)c1ccccn1`, the Emax in series [2] was determined as 46.3%.
Turning to `O=C(Nc1ccc(S(=O)(=O)Nc2ccccc2Cl)c(Cl)c1)c1ccccn1`, the EC50 in series [1] came to 19.8 nM. Also, the Emax in series [2] stood at 102%. Further, the results for the remaining at 1 h in series [6] and in series [3] were 0.63% and 0.02%, respectively.
For the compound `O=C(Nc1ccc(S(=O)(=O)Nc2cc(F)ccc2F)cc1)c1ccccn1`, in series [1], the EC50 came to 325 nM. In series [2], the Emax came out at 87.6%.
In the case of `O=C(Nc1ccc(S(=O)(=O)N2CCc3ccccc32)cc1)c1ccccn1`, the maximal effect (Emax) in series [2] was 12%. In addition, the 50% effective concentration (EC50) result in series [5] is “Not Active”.
The matching figures for `O=C(Nc1ccc(S(=O)(=O)Nc2ccccc2Cl)cc1Cl)c1ccccn1`: 8.1% and “Not Active”.
Turning to `O=C(Nc1ccc(S(=O)(=O)Nc2ccc(F)c(Cl)c2)cc1)c1ccccn1`, the Emax in series [2] was found to be 19.8%. The EC50 entry in series [5] is “Not Active”.
As for `O=C(Nc1ccc(S(=O)(=O)NC2CC2)cc1)c1ccccn1`, the EC50 in series [1] is over 10000 nM. Besides, the Emax in series [2] amounted to 23.7%.
In the case of `O=C(Nc1ccc(Cl)c(S(=O)(=O)Nc2ccccc2Cl)c1)c1ccccn1`, the EC50 in series [1] was determined as 731 nM. For the same compound, in series [2], the Emax stood at 54.9%. For the same compound, the figures for the remaining at 1 h in series [6] and in series [3] were 11.9% and 0.05%, respectively.
Take `O=C(Nc1ccc(S(=O)(=O)Nc2ccccc2Cl)cc1)c1nccs1`: the EC50 in series [1] amounted to 77.4 nM. Moreover, in series [2], the Emax turned out to be 79.4%. Also, the remaining at 1 h in series [6] came to 0.84%; in series [3], 1.2%. The fraction unbound (in series [4]; in the series filed under Homo sapiens) was 0.001 in each case.
`CC1CCN(S(=O)(=O)c2ccc(NC(=O)c3ccccn3)cc2)CC1`: the EC50 in series [1] was determined as 372 nM. Further, in series [2], the Emax was determined as 35.8%.
`O=C(Nc1ccc(S(=O)(=O)Nc2ccccc2Cl)cc1)c1ccsc1`: the EC50 in series [1] was 269 nM. In addition, the Emax in series [2] was 54.2%.
For `O=C(Nc1ccc(S(=O)(=O)NC2CCCCC2)cc1)c1ccccn1`, in series [1], the EC50 came to 1030 nM. Besides, the Emax in series [2] stood at 63.1%.

For the origin of these results see ChEMBL document CHEMBL1221266, “Synthesis and SAR of novel, 4-(phenylsulfamoyl)phenylacetamide mGlu4 positive allosteric modulators (PAMs) identified by functional high-throughput screening (HTS)” (Bioorg Med Chem Lett, 2010).
